From ChEMBL document CHEMBL1134681, “Pseudoproline-containing analogues of morphiceptin and endomorphin-2: evidence for a cis Tyr-Pro amide bond in the bioactive conformation” (J Med Chem, 2001)

Legend:
Cavia porcellus [1] = organism: Cavia porcellus; test: In vitro inhibition of electrically evoked contractions of GPI (Guinea pig ileum); type: functional
Mus musculus [2] = organism: Mus musculus; test: In vitro inhibition of electrically evoked contractions of MVD (Mouse vas deferens); type: functional
[3] = biological target: Delta-type opioid receptor (Rattus norvegicus, UniProt P33533); test: Binding affinity towards delta receptor in rat brain using [3H]DSLET; type: tissue-based
Mu-type opioid receptor [4] = biological target: T1, Mu-type opioid receptor (Rattus norvegicus, UniProt P33535); test: (§1) Binding affinity towards mu receptor in rat brain using [3H]DAMGO; type: tissue-based
Cavia porcellus [5] = organism: Cavia porcellus; test: In vitro inhibition of electrically evoked contractions of GPI (Guinea pig ileum) relative to [Leu5]-enkephalin; type: functional
Mus musculus [6] = organism: Mus musculus; test: In vitro inhibition of electrically evoked contractions of MVD (Mouse vas deferens) relative to [Leu5]-enkephalin; type: functional
[7] = Ratio of inhibition of electrically evoked contractions of mouse vas deferens and inhibition of electrically evoked contractions of guinea pig ileum; IC50 ratio; type: functional
How it was run: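 Ratio of normalized IC50 values from electrically stimulated mouse vas deferens versus guinea pig ileum.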

Mu-type opioid receptor [8] = biological target: T1, Mu-type opioid receptor; test: as §1; type: tissue-based; remark: listed apart in the source
How it was run: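 Rat brain membranes; competitive displacement of [³H]DAMGO (0.72 nM; Kd 1.3 nM), incubated 2 h at 0 °C. IC50 taken from log dose–displacement curves, converted to Ki by Cheng–Prusoff.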

Cavia porcellus [9] = organism: Cavia porcellus; test: in vitro inhibition of electrically evoked contractions of GPI (Guinea pig ileum); type: functional
Mus musculus [10] = organism: Mus musculus; test: in vitro inhibition of electrically evoked contractions of MVD (Mouse vas deferens); type: functional
Cavia porcellus [11] = organism: Cavia porcellus; test: in vitro inhibition of electrically evoked contractions of GPI (Guinea pig ileum) relative to [Leu5]-enkephalin; type: functional
How it was run: (§2)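 Electrically stimulated isolated tissue (guinea pig ileum or mouse vas deferens), with inhibition of evoked contractions as read-out. […] IC50 values were taken from these curves and normalized to that standard by a published procedure.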

Mus musculus [12] = organism: Mus musculus; test: in vitro inhibition of electrically evoked contractions of MVD (Mouse vas deferens) relative to [Leu5]-enkephalin; type: functional; how it was run: as §2

T1 sequence (P33535 whole entry): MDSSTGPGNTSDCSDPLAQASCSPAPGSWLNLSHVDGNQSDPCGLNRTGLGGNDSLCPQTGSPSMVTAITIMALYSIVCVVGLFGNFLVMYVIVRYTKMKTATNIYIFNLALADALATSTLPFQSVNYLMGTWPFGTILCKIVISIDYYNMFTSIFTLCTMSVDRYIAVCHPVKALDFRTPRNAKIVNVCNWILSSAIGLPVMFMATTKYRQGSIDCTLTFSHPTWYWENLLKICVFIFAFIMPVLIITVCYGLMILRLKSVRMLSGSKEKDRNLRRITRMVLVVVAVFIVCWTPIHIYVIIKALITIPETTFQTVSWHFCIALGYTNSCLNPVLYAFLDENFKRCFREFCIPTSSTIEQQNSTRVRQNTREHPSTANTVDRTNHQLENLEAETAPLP
Delta-type opioid receptor, sequence (P33533 whole entry): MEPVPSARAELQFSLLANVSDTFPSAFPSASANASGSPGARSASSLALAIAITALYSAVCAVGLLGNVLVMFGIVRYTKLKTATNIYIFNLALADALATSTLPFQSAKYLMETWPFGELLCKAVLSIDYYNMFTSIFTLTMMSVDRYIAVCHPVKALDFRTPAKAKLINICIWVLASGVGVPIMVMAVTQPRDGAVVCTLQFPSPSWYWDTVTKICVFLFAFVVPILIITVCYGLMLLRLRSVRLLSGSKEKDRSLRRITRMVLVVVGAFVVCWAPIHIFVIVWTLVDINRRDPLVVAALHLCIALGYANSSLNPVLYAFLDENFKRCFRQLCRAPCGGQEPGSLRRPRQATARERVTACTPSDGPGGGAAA

Row | Compound | IC50 (Cavia porcellus [1]) [nM] | IC50 (Mus musculus [2]) [nM] | Ki [3] [nM] | Ki (Mu-type opioid receptor [4]) [nM] | Relative potency (Cavia porcellus [5]) | Relative potency (Mus musculus [6]) | other results
1 | NC(=O)[C@@H]1CCCN1C(=O)[C@@H](Cc1ccccc1)NC(=O)[C@@H]1CSCN1C(=O)[C@@H](N)Cc1ccc(O)cc1 [listing 1 of 2 here] | 74.5 | 190 | 2450 | 8.57 | – | – | –
2 | NC(=O)[C@@H]1CCCN1C(=O)[C@@H](Cc1ccccc1)NC(=O)[C@@H]1CSCN1C(=O)[C@@H](N)Cc1ccc(O)cc1 [listing 2 of 2 here] | – | – | – | – | 3.3 | 0.06 | Ratio [7]: 5.45
3 | CC1(C)SC[C@@H](C(=O)N[C@H](Cc2ccccc2)C(=O)N2CCC[C@H]2C(N)=O)N1C(=O)[C@@H](N)Cc1ccc(O)cc1 [listing 1 of 2 here] | 246 | 1420 | > 10000 | 37.7 | – | – | –
4 | CC1(C)SC[C@@H](C(=O)N[C@H](Cc2ccccc2)C(=O)N2CCC[C@H]2C(N)=O)N1C(=O)[C@@H](N)Cc1ccc(O)cc1 [listing 2 of 2 here] | – | – | – | – | 1 | 0.00803 | –
5 | NC(=O)[C@@H]1CCCN1C(=O)[C@@H](Cc1ccccc1)NC(=O)[C@@H]1COCN1C(=O)[C@@H](N)Cc1ccc(O)cc1 [listing 1 of 2 here] | 470 | 1020 | > 10000 | 58.9 | – | – | –
6 | NC(=O)[C@@H]1CCCN1C(=O)[C@@H](Cc1ccccc1)NC(=O)[C@@H]1COCN1C(=O)[C@@H](N)Cc1ccc(O)cc1 [listing 2 of 2 here] | – | – | – | – | 0.523 | 0.0112 | –
7 | CC1(C)OC[C@@H](C(=O)N[C@H](Cc2ccccc2)C(=O)N2CCC[C@H]2C(N)=O)N1C(=O)[C@@H](N)Cc1ccc(O)cc1 [listing 1 of 2 here] | 860 | 851 | > 10000 | 96.5 | – | – | –
8 | CC1(C)OC[C@@H](C(=O)N[C@H](Cc2ccccc2)C(=O)N2CCC[C@H]2C(N)=O)N1C(=O)[C@@H](N)Cc1ccc(O)cc1 [listing 2 of 2 here] | – | – | – | – | 0.286 | 0.0134 | Ratio [7]: 2.17
9 | NC(=O)[C@H](Cc1ccccc1)NC(=O)[C@H](Cc1ccccc1)NC(=O)[C@@H]1CSCN1C(=O)[C@@H](N)Cc1ccc(O)cc1 [listing 1 of 2 here] | 22.2 | 138 | 1980 | 6.41 | – | – | –
10 | NC(=O)[C@H](Cc1ccccc1)NC(=O)[C@H](Cc1ccccc1)NC(=O)[C@@H]1CSCN1C(=O)[C@@H](N)Cc1ccc(O)cc1 [listing 2 of 2 here] | – | – | – | – | 11.1 | 0.0826 | Ratio [7]: 6.22
11 | CC1(C)SC[C@@H](C(=O)N[C@@H](Cc2ccccc2)C(=O)N[C@@H](Cc2ccccc2)C(N)=O)N1C(=O)[C@@H](N)Cc1ccc(O)cc1 [listing 1 of 2 here] | 502 | – | > 10000 | – | – | – | Ki (Mu-type opioid receptor [8]): 50.4 nM
12 | CC1(C)SC[C@@H](C(=O)N[C@@H](Cc2ccccc2)C(=O)N[C@@H](Cc2ccccc2)C(N)=O)N1C(=O)[C@@H](N)Cc1ccc(O)cc1 [listing 2 of 2 here] | – | – | – | – | 0.49 | – | Inhibition (Mus musculus [6]): 26%
13 | CC1(C)OC[C@@H](C(=O)N[C@@H](Cc2ccccc2)C(=O)N[C@@H](Cc2ccccc2)C(N)=O)N1C(=O)[C@@H](N)Cc1ccc(O)cc1 [listing 1 of 2 here] | 305 | 606 | > 10000 | 46.9 | – | – | –
14 | CC1(C)OC[C@@H](C(=O)N[C@@H](Cc2ccccc2)C(=O)N[C@@H](Cc2ccccc2)C(N)=O)N1C(=O)[C@@H](N)Cc1ccc(O)cc1 [listing 2 of 2 here] | – | – | – | – | 0.807 | 0.0188 | Ratio [7]: 1.99
15 | NC(=O)[C@H](Cc1ccccc1)NC(=O)[C@H](Cc1ccccc1)NC(=O)[C@@H]1COCN1C(=O)[C@@H](N)Cc1ccc(O)cc1 [listing 1 of 2 here] | 41.7 | 151 | > 4000 | 7.86 | – | – | –
16 | NC(=O)[C@H](Cc1ccccc1)NC(=O)[C@H](Cc1ccccc1)NC(=O)[C@@H]1COCN1C(=O)[C@@H](N)Cc1ccc(O)cc1 [listing 2 of 2 here] | – | – | – | – | 5.9 | 0.0755 | Ratio [7]: 3.62
17 | NC(=O)[C@@H]1CCCN1C(=O)C(Cc1ccccc1)NC(=O)[C@H]1CCCN1C(=O)[C@@H](N)Cc1ccc(O)cc1 (stereo in doubt) [listing 1 of 2 here] | – | – | > 10000 | – | – | – | IC50 (Cavia porcellus [9]): 109 nM; IC50 (Mus musculus [10]): 594 nM
18 | NC(=O)[C@@H]1CCCN1C(=O)C(Cc1ccccc1)NC(=O)[C@H]1CCCN1C(=O)[C@@H](N)Cc1ccc(O)cc1 (stereo in doubt) [listing 2 of 2 here] | – | – | – | – | – | – | Relative potency (Cavia porcellus [11]): 2.26; Relative potency (Mus musculus [12]): 0.0192
19 | NC(=O)[C@H](Cc1ccccc1)NC(=O)[C@H](Cc1ccccc1)NC(=O)[C@@H]1CCCN1C(=O)[C@@H](N)Cc1ccc(O)cc1 [ENDOMORPHIN 2] | – | – | – | – | – | – | IC50 (Cavia porcellus [9]): 7.71 nM; IC50 (Mus musculus [10]): 15.3 nM
20 | CC(C)C[C@H](NC(=O)[C@H](Cc1ccccc1)NC(=O)CNC(=O)CNC(=O)[C@@H](N)Cc1ccc(O)cc1)C(N)=O [[LEU5]ENKEPHALIN] | – | – | – | – | – | – | IC50 (Cavia porcellus [9]): 246 nM; IC50 (Mus musculus [10]): 11.4 nM
